Test results reported in ChEMBL document CHEMBL4622928, “Discovery of 5-(4-methylpiperazin-1-yl)-2-nitroaniline derivatives as a new class of SIRT6 inhibitors” (Bioorg Med Chem Lett, 2020).
Activity calls are given as the source filed them. The rule behind the calls is not given here.

Experiments:
[1] = target: T1, Protein deacetylase HDAC6 (Homo sapiens, UniProt Q9UBN7); experiment: Inhibition of HDAC6 (unknown origin)
T1 sequence (Q9UBN7 whole entry): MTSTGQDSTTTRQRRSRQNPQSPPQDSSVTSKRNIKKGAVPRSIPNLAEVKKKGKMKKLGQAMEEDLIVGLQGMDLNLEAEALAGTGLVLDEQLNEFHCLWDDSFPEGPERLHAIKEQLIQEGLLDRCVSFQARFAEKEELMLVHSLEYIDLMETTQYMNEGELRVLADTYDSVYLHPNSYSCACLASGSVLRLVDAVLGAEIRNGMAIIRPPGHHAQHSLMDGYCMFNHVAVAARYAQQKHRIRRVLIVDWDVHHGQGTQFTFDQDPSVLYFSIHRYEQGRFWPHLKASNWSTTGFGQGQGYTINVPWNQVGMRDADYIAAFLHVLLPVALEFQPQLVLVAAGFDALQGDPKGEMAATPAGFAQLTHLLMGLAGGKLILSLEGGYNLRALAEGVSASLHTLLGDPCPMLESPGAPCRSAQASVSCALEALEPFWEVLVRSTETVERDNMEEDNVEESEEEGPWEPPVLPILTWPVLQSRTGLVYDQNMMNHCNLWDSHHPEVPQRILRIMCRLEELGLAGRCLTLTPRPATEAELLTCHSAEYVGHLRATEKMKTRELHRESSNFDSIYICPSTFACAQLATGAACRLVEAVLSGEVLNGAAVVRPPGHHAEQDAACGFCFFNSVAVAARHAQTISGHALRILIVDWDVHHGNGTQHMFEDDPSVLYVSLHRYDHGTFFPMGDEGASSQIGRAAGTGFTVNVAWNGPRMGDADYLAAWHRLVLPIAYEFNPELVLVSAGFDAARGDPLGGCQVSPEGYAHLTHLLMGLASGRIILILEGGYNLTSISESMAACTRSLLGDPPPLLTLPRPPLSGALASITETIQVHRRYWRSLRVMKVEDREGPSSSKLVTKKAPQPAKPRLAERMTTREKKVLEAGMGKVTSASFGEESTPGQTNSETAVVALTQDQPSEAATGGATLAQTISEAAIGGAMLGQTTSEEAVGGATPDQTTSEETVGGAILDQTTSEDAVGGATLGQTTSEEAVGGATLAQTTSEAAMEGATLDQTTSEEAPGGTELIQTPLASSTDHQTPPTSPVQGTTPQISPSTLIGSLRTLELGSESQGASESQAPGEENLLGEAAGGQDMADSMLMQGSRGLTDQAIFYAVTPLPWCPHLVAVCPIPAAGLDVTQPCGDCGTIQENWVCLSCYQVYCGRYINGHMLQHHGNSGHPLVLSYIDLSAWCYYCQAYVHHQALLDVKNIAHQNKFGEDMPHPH
Summary of the method: (§1)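 Each deacetylase was run in a Fluor de Lys (FDL) fluorogenic deacetylation assay as a selectivity screen, with compound tested at concentrations up to 200 μM. IC50 was estimated from the dose-response.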

BXPC-3 = experiment: Upregulation of GLUT1 expression in human BxPC3 cells measured after 72 hrs by Western blot analysis; assay type: functional, cell-based
Summary of the method: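 BxPC-3 cells were exposed to 1.25, 2.5, 5 and 10 μM compound for 72 h. GLUT1 protein was then detected by western blot, with α-tubulin as loading control.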

[2] = target: T2, NAD-dependent protein deacetylase sirtuin-3, mitochondrial (Homo sapiens, UniProt Q9NTG7); experiment: Inhibition of SIRT3 (unknown origin); summary of the method: as §1
T2 sequence (Q9NTG7 whole entry): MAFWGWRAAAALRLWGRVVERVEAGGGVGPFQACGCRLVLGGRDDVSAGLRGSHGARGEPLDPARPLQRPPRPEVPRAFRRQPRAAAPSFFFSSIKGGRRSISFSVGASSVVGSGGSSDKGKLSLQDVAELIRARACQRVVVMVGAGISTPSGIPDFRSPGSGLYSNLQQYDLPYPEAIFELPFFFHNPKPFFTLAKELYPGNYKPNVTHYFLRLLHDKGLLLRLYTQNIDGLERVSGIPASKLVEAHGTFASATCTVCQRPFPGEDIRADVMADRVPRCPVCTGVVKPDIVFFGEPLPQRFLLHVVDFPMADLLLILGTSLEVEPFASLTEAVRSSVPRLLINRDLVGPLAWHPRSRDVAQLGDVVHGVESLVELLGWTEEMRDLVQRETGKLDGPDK

[3] = Toxicity in mouse model of type-2 diabetes mellitus assessed as effect on body weight at 7.5 to 30 mg/kg, ip; assay type: organism-based; conditions: in vivo
Summary of the method: (§2)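 High-fat-diet-fed mice served as the type 2 diabetes model. Compound was given by intraperitoneal injection, and blood glucose and body weight were followed over time.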

[4] = target: NAD-dependent protein deacylase sirtuin-6 (Homo sapiens, UniProt Q8N6T7); experiment: Binding affinity to SIRT6 (unknown origin) assessed as change in melting temperature at 40 uM by differential scanning fluorimetry
Histone deacetylase 2 = Histone deacetylase 2 (Homo sapiens, UniProt Q92769); experiment: Inhibition of HDAC2 (unknown origin); summary of the method: as §1
Mus musculus = experiment: Antidiabetic activity in mouse model of type-2 diabetes mellitus assessed as reduction in blood glucose at 7.5 to 30 mg/kg, ip; assay type: functional, organism-based; summary of the method: as §2
Histone deacetylase 1 = Histone deacetylase 1 (Homo sapiens, UniProt Q13547); experiment: Inhibition of HDAC1 (unknown origin); summary of the method: as §1
[5] = target: T3, Polyamine deacetylase HDAC10 (Homo sapiens, UniProt Q969S8); experiment: Inhibition of HDAC10 (unknown origin); summary of the method: as §1
T3 sequence (Q969S8 whole entry): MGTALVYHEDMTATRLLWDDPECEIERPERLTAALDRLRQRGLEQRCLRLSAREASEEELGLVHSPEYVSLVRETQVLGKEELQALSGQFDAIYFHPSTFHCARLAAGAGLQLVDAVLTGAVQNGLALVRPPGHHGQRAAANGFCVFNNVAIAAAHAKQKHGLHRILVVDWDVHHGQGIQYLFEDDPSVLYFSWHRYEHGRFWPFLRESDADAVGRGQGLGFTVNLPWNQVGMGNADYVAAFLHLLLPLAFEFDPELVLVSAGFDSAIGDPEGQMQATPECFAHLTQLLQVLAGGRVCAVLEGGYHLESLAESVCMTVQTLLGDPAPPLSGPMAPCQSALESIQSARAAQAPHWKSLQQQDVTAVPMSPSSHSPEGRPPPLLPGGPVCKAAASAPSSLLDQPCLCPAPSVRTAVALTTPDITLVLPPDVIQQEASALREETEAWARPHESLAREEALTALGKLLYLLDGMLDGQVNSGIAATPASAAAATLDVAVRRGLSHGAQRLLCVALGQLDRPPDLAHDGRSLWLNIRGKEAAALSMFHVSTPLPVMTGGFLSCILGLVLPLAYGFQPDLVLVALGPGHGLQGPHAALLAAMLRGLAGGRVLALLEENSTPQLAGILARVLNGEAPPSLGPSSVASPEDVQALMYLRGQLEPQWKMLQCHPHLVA

[6] = Toxicity in mouse assessed as effect on body weight; conditions: in vivo
Summary of the method: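 Normal (non-diabetic) mice were dosed, and blood glucose and body weight were tracked over the study.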

Histone deacetylase 5 = Histone deacetylase 5 (Homo sapiens, UniProt Q9UQL6); experiment: Inhibition of HDAC5 (unknown origin); summary of the method: as §1
Histone deacetylase 4 = Histone deacetylase 4 (Homo sapiens, UniProt P56524); experiment: Inhibition of HDAC4 (unknown origin); summary of the method: as §1
Sequence of Histone deacetylase 4 (P56524 whole entry): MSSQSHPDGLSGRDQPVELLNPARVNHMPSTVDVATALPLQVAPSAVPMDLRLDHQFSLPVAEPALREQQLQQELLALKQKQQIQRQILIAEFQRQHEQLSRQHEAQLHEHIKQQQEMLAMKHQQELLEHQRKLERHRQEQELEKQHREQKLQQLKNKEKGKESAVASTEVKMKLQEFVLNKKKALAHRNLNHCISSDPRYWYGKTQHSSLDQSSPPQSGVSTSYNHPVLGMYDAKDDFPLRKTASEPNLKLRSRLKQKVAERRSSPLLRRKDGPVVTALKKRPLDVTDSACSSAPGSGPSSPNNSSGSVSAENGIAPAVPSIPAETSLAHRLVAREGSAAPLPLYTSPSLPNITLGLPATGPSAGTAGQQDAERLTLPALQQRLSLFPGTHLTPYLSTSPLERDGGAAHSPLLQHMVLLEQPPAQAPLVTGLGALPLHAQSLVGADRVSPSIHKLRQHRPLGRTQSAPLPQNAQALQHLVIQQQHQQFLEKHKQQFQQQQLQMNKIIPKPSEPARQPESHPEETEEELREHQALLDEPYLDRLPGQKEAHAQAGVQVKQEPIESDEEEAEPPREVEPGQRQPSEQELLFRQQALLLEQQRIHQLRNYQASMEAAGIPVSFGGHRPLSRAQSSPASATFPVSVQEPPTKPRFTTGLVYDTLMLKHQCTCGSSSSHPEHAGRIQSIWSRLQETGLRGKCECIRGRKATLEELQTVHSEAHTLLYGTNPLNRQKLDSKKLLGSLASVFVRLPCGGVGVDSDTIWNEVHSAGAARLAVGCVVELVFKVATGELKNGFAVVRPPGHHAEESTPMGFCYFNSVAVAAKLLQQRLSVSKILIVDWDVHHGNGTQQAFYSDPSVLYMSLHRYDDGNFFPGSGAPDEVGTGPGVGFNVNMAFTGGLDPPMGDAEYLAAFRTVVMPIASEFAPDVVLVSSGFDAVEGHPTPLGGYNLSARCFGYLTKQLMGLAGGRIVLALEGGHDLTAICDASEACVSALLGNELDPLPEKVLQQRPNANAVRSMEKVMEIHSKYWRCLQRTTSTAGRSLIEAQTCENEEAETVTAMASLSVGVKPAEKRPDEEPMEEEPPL

Sequence of Histone deacetylase 1 (Q13547 whole entry): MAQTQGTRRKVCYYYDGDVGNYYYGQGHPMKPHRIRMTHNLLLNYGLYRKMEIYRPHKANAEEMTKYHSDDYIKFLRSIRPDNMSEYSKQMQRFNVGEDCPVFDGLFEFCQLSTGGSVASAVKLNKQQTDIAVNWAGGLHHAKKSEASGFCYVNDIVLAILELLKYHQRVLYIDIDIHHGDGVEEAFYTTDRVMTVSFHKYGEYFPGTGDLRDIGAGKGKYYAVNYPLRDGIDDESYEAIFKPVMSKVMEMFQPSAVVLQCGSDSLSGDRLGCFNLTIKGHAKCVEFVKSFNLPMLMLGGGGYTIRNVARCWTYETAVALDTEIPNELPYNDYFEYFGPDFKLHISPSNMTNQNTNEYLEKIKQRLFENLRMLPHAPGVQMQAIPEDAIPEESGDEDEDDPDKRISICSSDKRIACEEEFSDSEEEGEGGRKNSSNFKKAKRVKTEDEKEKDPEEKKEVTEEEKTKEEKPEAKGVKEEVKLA
Sequence of Histone deacetylase 5 (Q9UQL6 whole entry): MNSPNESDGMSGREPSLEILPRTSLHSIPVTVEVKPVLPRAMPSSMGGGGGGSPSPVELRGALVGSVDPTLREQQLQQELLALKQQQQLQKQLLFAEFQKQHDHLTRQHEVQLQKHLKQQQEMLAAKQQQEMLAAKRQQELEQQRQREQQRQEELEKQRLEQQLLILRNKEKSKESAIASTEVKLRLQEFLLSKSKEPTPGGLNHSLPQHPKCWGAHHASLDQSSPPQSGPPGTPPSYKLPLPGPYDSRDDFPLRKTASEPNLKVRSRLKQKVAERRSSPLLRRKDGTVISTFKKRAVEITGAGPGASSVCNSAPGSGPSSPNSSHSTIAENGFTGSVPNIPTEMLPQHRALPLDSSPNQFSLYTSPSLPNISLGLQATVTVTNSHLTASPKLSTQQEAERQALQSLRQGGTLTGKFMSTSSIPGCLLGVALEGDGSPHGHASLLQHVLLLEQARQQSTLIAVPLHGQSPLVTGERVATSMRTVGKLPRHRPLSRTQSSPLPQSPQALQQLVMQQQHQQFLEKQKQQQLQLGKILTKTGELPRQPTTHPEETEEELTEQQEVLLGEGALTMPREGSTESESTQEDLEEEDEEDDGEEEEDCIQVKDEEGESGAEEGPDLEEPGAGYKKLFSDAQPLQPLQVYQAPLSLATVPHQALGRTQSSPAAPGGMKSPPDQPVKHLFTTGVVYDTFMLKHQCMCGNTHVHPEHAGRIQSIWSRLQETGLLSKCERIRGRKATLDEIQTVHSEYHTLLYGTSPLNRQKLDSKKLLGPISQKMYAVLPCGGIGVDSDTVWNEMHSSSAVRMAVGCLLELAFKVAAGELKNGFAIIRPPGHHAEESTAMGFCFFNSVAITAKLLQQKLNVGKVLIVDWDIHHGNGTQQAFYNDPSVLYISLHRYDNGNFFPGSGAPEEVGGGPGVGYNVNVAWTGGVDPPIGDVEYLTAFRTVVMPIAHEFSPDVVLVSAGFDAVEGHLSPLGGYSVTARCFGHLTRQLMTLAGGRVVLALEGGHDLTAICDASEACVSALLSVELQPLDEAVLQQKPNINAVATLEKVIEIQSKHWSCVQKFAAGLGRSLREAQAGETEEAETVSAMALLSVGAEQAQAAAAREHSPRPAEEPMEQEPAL
Sequence of NAD-dependent protein deacylase sirtuin-6 (Q8N6T7 whole entry): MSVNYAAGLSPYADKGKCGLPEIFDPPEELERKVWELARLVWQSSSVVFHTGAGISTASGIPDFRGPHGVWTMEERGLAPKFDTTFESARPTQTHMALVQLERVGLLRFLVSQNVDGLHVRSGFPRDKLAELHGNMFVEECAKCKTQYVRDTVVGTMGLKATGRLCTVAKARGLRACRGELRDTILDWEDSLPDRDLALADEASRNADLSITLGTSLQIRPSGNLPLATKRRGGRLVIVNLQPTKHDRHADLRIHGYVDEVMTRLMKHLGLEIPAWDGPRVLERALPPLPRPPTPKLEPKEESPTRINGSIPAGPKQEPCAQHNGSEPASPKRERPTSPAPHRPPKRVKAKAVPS
Sequence of Histone deacetylase 2 (Q92769 whole entry): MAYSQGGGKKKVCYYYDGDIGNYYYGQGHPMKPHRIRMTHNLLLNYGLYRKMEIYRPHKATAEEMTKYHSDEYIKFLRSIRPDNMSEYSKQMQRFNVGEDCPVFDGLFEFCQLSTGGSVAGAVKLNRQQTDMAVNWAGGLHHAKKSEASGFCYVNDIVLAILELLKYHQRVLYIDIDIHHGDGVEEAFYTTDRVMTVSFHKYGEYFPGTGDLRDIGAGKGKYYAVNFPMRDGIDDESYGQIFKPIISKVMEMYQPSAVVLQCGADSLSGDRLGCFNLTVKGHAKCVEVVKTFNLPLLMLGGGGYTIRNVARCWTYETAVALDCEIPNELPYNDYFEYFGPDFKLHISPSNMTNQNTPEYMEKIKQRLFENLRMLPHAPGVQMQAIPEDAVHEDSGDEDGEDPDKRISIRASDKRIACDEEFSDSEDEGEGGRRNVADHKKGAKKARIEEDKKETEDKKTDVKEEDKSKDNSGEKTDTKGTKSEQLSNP

In the case of CN1CCN(c2ccc([N+](=O)[O-])c(N)c2)CC1, the IC50 [1] is reported as > 200 µM, the Activity (BXPC-3) is reported as “Dose-dependent effect” and the IC50 [2] is reported as > 200 µM. For the same compound, the Activity [3] was “Non-Toxic”, the ΔTm [4] was 1.88 °C and the IC50 (Histone deacetylase 2) was > 200 µM. The Activity (Mus musculus) was “Active”, the IC50 (Histone deacetylase 1) was > 200 µM and the IC50 [5] was > 200 µM. The Activity [6] was “Non-Toxic”, the IC50 (Histone deacetylase 5) was > 200 µM and the IC50 (Histone deacetylase 4) was > 200 µM.
